According to ChEMBL document CHEMBL4364301 (Eur J Med Chem, 2019):

Tests used:
Format in all cases: functional
CWR22R = test: Antiproliferative activity against human 22Rv1 cells assessed as reduction in cell growth incubated for 96 hrs by propidium iodide based 2D monolayer assay; conditions: 22Rv1, 96 h
Method in brief: (§1)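 After 24 h recovery, compound in medium or medium alone (control wells) was added at 10 half-log concentrations from 0.0032 to 100 µM, in triplicate, with at most 0.3% DMSO. After 96 h, wells were PBS-washed, stained with 7 µg/ml PI and 0.1% Triton X-100, and fluorescence read at 530/620 nm. IC50 came from a 4-parameter fit, geometric mean.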

VCaP = test: Antiproliferative activity against human VCaP cells assessed as reduction in cell growth incubated for 96 hrs by propidium iodide based 2D monolayer assay
Method in brief: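 VCaP cells in RPMI 1640 with 10% FCS at 37 °C, 5% CO2, seeded 4,000–20,000 cells/well and left 24 h before dosing. Compounds from DMSO stocks were diluted in half-log steps in medium, 10 concentrations 0.0032–100 μM, triplicate wells, max 0.3% DMSO. After 96 h, cells were washed, stained with 7 μg/ml propidium iodide plus 0.1% Triton X-100 for 1–2 h at room temperature, and fluorescence read at ex 530/em 620 nm.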

DU-145 = test: Antiproliferative activity against human DU145 cells assessed as reduction in cell growth incubated for 96 hrs by propidium iodide based 2D monolayer assay; conditions: DU-145, 96 h; method in brief: as §1
LNCaP = test: Antiproliferative activity against human LNCAP cells assessed as reduction in cell growth incubated for 96 hrs by propidium iodide based 2D monolayer assay; method in brief: as §1

SMILES | IC50 (CWR22R) | IC50 (VCaP) | IC50 (DU-145) | IC50 (LNCaP)
CC(O)(COc1ccc(C#N)cc1)C(=O)Nc1cccc(S(F)(F)(F)(F)F)c1 (racemic) | 32.5 µM | 26.6 µM | 42.6 µM | 30 µM
CC(O)(COc1cccc(OC(F)(F)F)c1)C(=O)Nc1ccc(S(F)(F)(F)(F)F)cc1 (racemic) | 17.3 µM | 18.3 µM | 18.4 µM | 11 µM
CC(O)(COc1cccc(OC(F)(F)F)c1)C(=O)Nc1cccc(S(F)(F)(F)(F)F)c1 (racemic) | 18.8 µM | 28.6 µM | 30.1 µM | 15.2 µM
CC(O)(CS(=O)(=O)c1ccc(S(F)(F)(F)(F)F)cc1)C(=O)Nc1ccc(C#N)cc1C(F)(F)F (racemic) | 19.4 µM | 43 µM | 25.6 µM | 17.8 µM
CC(O)(CS(=O)(=O)c1ccc(S(F)(F)(F)(F)F)cc1)C(=O)Nc1ccc([N+](=O)[O-])cc1C(F)(F)F (racemic) | 18.7 µM | 28.6 µM | 17.7 µM | 12.5 µM
CC(O)(CS(=O)(=O)c1cccc(S(F)(F)(F)(F)F)c1)C(=O)Nc1ccc([N+](=O)[O-])cc1C(F)(F)F (racemic) | 100 µM | 100 µM | 100 µM | 6.5 µM
CC(O)(COc1ccc(C#N)c(F)c1)C(=O)Nc1cccc(S(F)(F)(F)(F)F)c1 (racemic) | 63.4 µM | 91.9 µM | 74.8 µM | 83.7 µM
CC(O)(CS(=O)(=O)c1cccc(C(F)(F)F)c1)C(=O)Nc1ccc(S(F)(F)(F)(F)F)cc1 (racemic) | 23.8 µM | 32 µM | 31.9 µM | 21 µM
CC(O)(CS(=O)(=O)c1cccc(S(F)(F)(F)(F)F)c1)C(=O)Nc1ccc(S(F)(F)(F)(F)F)cc1 (racemic) | 39.9 µM | 24.8 µM | 34 µM | 31.3 µM
CC(O)(CS(=O)(=O)c1ccc(C(F)(F)F)cc1)C(=O)Nc1ccc(S(F)(F)(F)(F)F)cc1 (racemic) | 28.9 µM | 27.7 µM | 29.3 µM | 20.7 µM
CC(O)(COc1ccc(S(F)(F)(F)(F)F)cc1)C(=O)Nc1ccc(S(F)(F)(F)(F)F)cc1 (racemic) | 13 µM | 9.3 µM | 24.9 µM | 9.8 µM
CC(O)(COc1ccc(C#N)cc1C(F)(F)F)C(=O)Nc1cccc(S(F)(F)(F)(F)F)c1 (racemic) | 18.3 µM | 30.6 µM | 22.8 µM | 16.4 µM
CC(O)(COc1cccc(S(F)(F)(F)(F)F)c1)C(=O)Nc1ccc([N+](=O)[O-])cc1C(F)(F)F (racemic) | 15.5 µM | 20.3 µM | 18 µM | 12.1 µM
CC(O)(COc1ccc(OC(F)(F)F)cc1)C(=O)Nc1ccc(S(F)(F)(F)(F)F)cc1 (racemic) | 27.9 µM | 12.8 µM | 24.8 µM | 18.6 µM
CC(O)(COc1cccc(C(F)(F)F)c1)C(=O)Nc1cccc(S(F)(F)(F)(F)F)c1 (racemic) | 28.9 µM | 22.5 µM | 31.7 µM | 28.8 µM
CC(O)(COc1cccc(S(F)(F)(F)(F)F)c1)C(=O)Nc1ccc(S(F)(F)(F)(F)F)cc1 (racemic) | 17.6 µM | 11.4 µM | 29.6 µM | 12 µM
CC(O)(CS(=O)(=O)c1ccc(S(F)(F)(F)(F)F)cc1)C(=O)Nc1ccc([N+](=O)[O-])c(C(F)(F)F)c1 (racemic) | 14.7 µM | 19.2 µM | 17.7 µM | 10 µM
CC(O)(COc1ccc(S(F)(F)(F)(F)F)cc1)C(=O)Nc1cccc(S(F)(F)(F)(F)F)c1 (racemic) | 10.2 µM | 8 µM | 12.8 µM | 8 µM

SMILES | IC50 (CWR22R) | IC50 (VCaP) | IC50 (DU-145) | IC50 (LNCaP)
CC(O)(COc1ccccc1OC(F)(F)F)C(=O)Nc1ccc(S(F)(F)(F)(F)F)cc1 (racemic) | 7.3 µM | 9.7 µM | 16.8 µM | 8.9 µM
CC(O)(CS(=O)(=O)c1ccccc1C(F)(F)F)C(=O)Nc1ccc(S(F)(F)(F)(F)F)cc1 (racemic) | 17.4 µM | 23.8 µM | 29.4 µM | 10.8 µM
CC(O)(CS(=O)(=O)c1cccc(S(F)(F)(F)(F)F)c1)C(=O)Nc1ccc([N+](=O)[O-])c(C(F)(F)F)c1 (racemic) | 14.8 µM | 24.6 µM | 17.2 µM | 13.8 µM
CC(O)(CS(=O)(=O)c1ccc(S(F)(F)(F)(F)F)cc1)C(=O)Nc1ccc(S(F)(F)(F)(F)F)cc1 (racemic) | 17.3 µM | 15.7 µM | 28.9 µM | 29.2 µM
CC(O)(COc1ccc(C#N)cc1)C(=O)Nc1ccc(S(F)(F)(F)(F)F)cc1 (racemic) | 26.1 µM | 100 µM | 32.2 µM | 100 µM
CC(O)(COc1ccccc1C(F)(F)F)C(=O)Nc1cccc(S(F)(F)(F)(F)F)c1 (racemic) | 34.9 µM | 36.7 µM | 52.2 µM | 26.3 µM
CC(O)(COc1cccc(C(F)(F)F)c1)C(=O)Nc1ccc(S(F)(F)(F)(F)F)cc1 (racemic) | 14.6 µM | 24.7 µM | 21.9 µM | 24.7 µM
CC(O)(COc1ccc(OC(F)(F)F)cc1)C(=O)Nc1cccc(S(F)(F)(F)(F)F)c1 (racemic) | 12.9 µM | 20.2 µM | 19.1 µM | 12.7 µM
CC(O)(COc1ccc(C(F)(F)F)cc1)C(=O)Nc1cccc(S(F)(F)(F)(F)F)c1 (racemic) | 3.6 µM | 13.3 µM | 13.6 µM | 9.6 µM
CC(O)(COc1cccc(S(F)(F)(F)(F)F)c1)C(=O)Nc1ccc(C(F)(F)F)cc1 (racemic) | 15.8 µM | 23.8 µM | 21 µM | 12.8 µM
CC(O)(COc1ccc(C#N)c(F)c1)C(=O)Nc1ccc(S(F)(F)(F)(F)F)cc1 (racemic) | 24.3 µM | 100 µM | 30.4 µM | 100 µM
CC(O)(COc1ccc(S(F)(F)(F)(F)F)cc1)C(=O)Nc1ccc(C(F)(F)F)cc1 (racemic) | 12.9 µM | 14.7 µM | 27.4 µM | 11.7 µM
CC(O)(COc1cccc(S(F)(F)(F)(F)F)c1)C(=O)Nc1cccc(S(F)(F)(F)(F)F)c1 (racemic) | 27.3 µM | 26.7 µM | 30.7 µM | 10.9 µM
CC(O)(CS(=O)(=O)c1ccc(F)cc1)C(=O)Nc1ccc(S(F)(F)(F)(F)F)cc1 (racemic) | 20.6 µM | 34.2 µM | 27.7 µM | 18.2 µM
CC(O)(COc1ccccc1OC(F)(F)F)C(=O)Nc1cccc(S(F)(F)(F)(F)F)c1 (racemic) | 30 µM | 27.7 µM | 38.1 µM | 16.1 µM
CC(O)(COc1ccc(C#N)cc1C(F)(F)F)C(=O)Nc1ccc(S(F)(F)(F)(F)F)cc1 (racemic) | 13.8 µM | 100 µM | 21.2 µM | 100 µM
CC(O)(CS(=O)(=O)c1cccc(S(F)(F)(F)(F)F)c1)C(=O)Nc1ccc(C#N)cc1C(F)(F)F (racemic) | 14.3 µM | 20.8 µM | 22.1 µM | 12.9 µM
